M4 ag: agonists of human muscarinic M4 receptor (CHRM4). P08173. CHO-K1 hM4/Gqi5, Fluo-8 calcium fluorescence; vehicle 0%, full acetylcholine response 100%. activation, % at 3 µM. 0.14% of 360,000 active. AID 624127;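 active = activation above the run mean over all test wells plus 3 SD, cut at about 32% in these data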;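 note: peak over basal fluorescence ratio per well then scaled between controls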
Target sequence (P08173 whole entry, looked up): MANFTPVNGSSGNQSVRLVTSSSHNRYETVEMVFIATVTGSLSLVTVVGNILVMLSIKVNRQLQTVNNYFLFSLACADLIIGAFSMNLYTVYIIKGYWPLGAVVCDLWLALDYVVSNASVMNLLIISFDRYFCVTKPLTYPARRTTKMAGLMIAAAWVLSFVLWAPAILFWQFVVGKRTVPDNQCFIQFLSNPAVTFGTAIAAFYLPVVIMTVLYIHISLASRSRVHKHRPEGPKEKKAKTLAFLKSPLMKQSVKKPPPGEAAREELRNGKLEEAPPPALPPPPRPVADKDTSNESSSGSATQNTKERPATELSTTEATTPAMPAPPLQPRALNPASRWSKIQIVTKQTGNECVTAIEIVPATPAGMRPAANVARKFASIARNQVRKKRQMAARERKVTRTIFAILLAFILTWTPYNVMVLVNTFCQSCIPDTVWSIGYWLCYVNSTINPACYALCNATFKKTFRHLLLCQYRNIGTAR
CHRM5 antagonist: blocks acetylcholine activation of human M5 receptor. P08912. inhibition, % at 3 µM. CHO-hM5 cells, Fluo-8 calcium fluorescence, ACh EC80. 0.59% of 360,000 active;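 active = inhibition above a per-plate cutoff, the mean of that plate's test compounds plus 3 SD, cut at about 27% in these data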
M5 ag: agonists of human muscarinic M5 receptor (CHRM5) | P08912 | CHO-K1 hM5 cells, Fluo-8 calcium fluorescence; 0% DMSO wells, 100% maximal acetylcholine response | activation, % at 3 µM | 0.19% of 360,000 active | AID 624037;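 active = activation above the run's mean over test compounds plus 3 SD, cut at about 23% in these data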;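 note: signal is peak over basal fluorescence ratio across the kinetic read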
CHRM4 antagonist: antagonists of human muscarinic M4 receptor (CHRM4); inhibition, % at 3 µM; 0.73% of 360,000 active; CHO-hM4 cells, ACh EC80, Fluo-8 calcium fluorescence; P08173; AID 624125;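 active = inhibition above its plate's cutoff, the mean inhibition of sample wells plus 3 SD, cut at about 27% in these data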
M5 PAM: positive allosteric modulators of human muscarinic M5 receptor | CHO-K1 hM5, Fluo-8 calcium, ACh EC20 PAM; 0% = ACh EC20, 100% = ACh EC100 | P08912 | AID 624038 | activation, % at 3 µM | 0.3% of 360,000 active;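 active = activation above the run cutoff, the mean activation of all test compounds plus 3 SD, cut at about 18% in these data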
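Measured by: Fluo-8 calcium fluorescence; material: human M5 receptor in CHO-K1 cells; schedule: Post-acetylcholine fluorescence recording 140 s; benchmarks: low control EC20 acetylcholine (0%), high control EC100 acetylcholine (100%); read-out: Max/basal fluorescence ratio as % of EC20–EC100 ACh window; compound: single dose, 3 µM nominal final test concentration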
CHRM4 PAM: potentiates acetylcholine response at human M4 receptor. CHO-K1 hM4/Gqi5, Fluo-8 calcium fluorescence, ACh EC20; 0% = ACh EC20, 100% = maximal ACh. activation, % at 3 µM. 0.4% of 360,000 active;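 active = activation above its plate's cutoff, the mean activation of sample wells plus 3 SD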
Large screens that a line does not name were inactive; ! = not active in a repeat. In the library only some 1.8% were active in any assay of this set; here they are far more common.

C[C@H]1CN(c2ccccc2)C(=O)[C@@H]1CC(=O)Nc1ccc(Br)cc1	CHRM5 antagonist 27
OC1(CC#CCN2CCCCC2)c2ccccc2-c2ccccc21	none
c1ccc2sc(-c3ccncc3)nc2c1	CHRM5 antagonist 28, M5 PAM 32
COc1ccc(-c2csc(NC(=O)c3ccccc3NS(=O)(=O)c3ccc(C)cc3)n2)cc1	CHRM5 antagonist 33
CCc1ccc(C(=O)NNC(=O)c2cccc(N3C(=O)CCC3=O)c2)cc1	none
Cc1noc(C)c1COc1ccc(C(=O)Nc2cccnc2)cc1	CHRM4 antagonist 32
CN1C=CC=C/C1=C1\SC(=S)N(c2ccccc2)C1=O	CHRM4 PAM 17
O=C(O)c1ccc2c(c1)C(=O)N(CCC1=CCCCC1)C2=O	none
O=C(O)c1ccccc1-c1ccc(/C=C/c2cc(C(F)(F)F)[nH]c(=O)n2)o1	M5 ag 44
O=C(CCc1ccccc1)NC(=S)NCc1ccco1	none
OC(CNCCC1C=Nc2ccccc21)Cn1c2ccc(Cl)cc2c2cc(Cl)ccc21 (stereo unspecified)	CHRM4 antagonist 36.6
C=CCN(CC=C)C(=O)Nc1ccc2nc(C)sc2c1	CHRM4 PAM 21
NC(Cc1ccc(C(F)(F)F)cc1)c1csc(Nc2ccccn2)n1 (stereo unspecified)	M4 ag 41
O=C(NCc1ccccn1)/C(=C/c1ccco1)NC(=O)c1ccccc1	CHRM4 PAM 21.2
O=c1nc(SCc2ccccc2Cl)nc(-c2ccc(Cl)cc2)[nH]1	none
CC(=O)NCC(=O)OC(C)C(=O)Nc1ccc(C(C)=O)cc1 (stereo unspecified)	M5 PAM 25
CC(C)CN(C(=O)CCC(=O)OCc1ccc(Cl)cc1Cl)c1c(N)n(CC(C)C)c(=O)[nH]c1=O	none
CCCOc1ccc(CSc2nc3ccccc3[nH]2)cc1	CHRM5 antagonist 41.6
O=C(CCN1CCN2CCCC2C1)N1c2ccccc2Sc2ccc(Cl)cc21 (stereo unspecified)	none
CSc1ccc(CN2CCC(Cc3ccccc3)CC2)cc1	CHRM4 antagonist 27.7
COc1cccc(Nc2nc(C(N)Cc3ccc(C(F)(F)F)cc3)cs2)n1 (stereo unspecified)	none
Cc1cc(C)c(C#N)c(SCc2ccccc2[N+](=O)[O-])n1	none
Cc1ccc2cc(C#N)c(SCC(=O)NCC3CCCO3)nc2c1 (stereo unspecified)	CHRM4 PAM 26
CCOc1ccc(NC(=O)C2CCC(C)(C(=O)O)C2(C)C)cc1 (stereo unspecified)	none
O=C(NCCc1ccccc1)c1ccc(NC(=O)C2CCC2)cc1	none
COc1ccccc1OCCNC(=O)c1ccc(C(C)(C)C)cc1	M5 PAM 20.4
N#C/C(=C\c1ccccn1)c1nc2ccccc2s1	M5 ag 44
CCN(CC)CCNC(=O)c1ccc(NC(=O)c2cc(S(=O)(=O)N3CCCCC3)ccc2C)cc1	CHRM5 antagonist 36.4, CHRM4 antagonist 69.5
O=c1[nH][nH]c(C(F)(F)F)c1/C=N/N1CCOCC1	none
CCN1CCN(c2ccc(NC(=O)CC3OC(=O)c4ccccc43)cc2C)CC1 (stereo unspecified)	none
CCN(CC)C(=O)CSc1nc2ccccc2c(=O)n1-c1ccccc1OC	CHRM4 PAM 36
O=C(Nc1c(Cl)cccc1Cl)Oc1cccc2cccnc12	none
COc1ccc2c(CN3CCCCCCC3)cc(=O)oc2c1	none
Cc1ccccc1C(=O)Nc1ccc(-c2nc3ccc(C(=O)c4ccccc4)cc3[nH]2)cc1	CHRM4 antagonist 36
Cc1nc(C)c(-c2csc(Nc3ccc(Cl)cn3)n2)s1	none
Cc1ccc(CC2(c3ccccc3)NC(=O)NC2=O)cc1 (stereo unspecified)	none
CCN(Cc1nc(-c2ccccc2)no1)C(=O)c1ccco1	none
Cc1ccc(C(=O)N(Cc2ccccc2)C(C)(C)C)cc1C	CHRM4 antagonist 37
CCn1c2c(c(=N)c3c1CCC3)CCC2	CHRM5 antagonist 31.7
CN(C)c1ccc(C=c2c3ccccc3n3c2c2ccccc2[n+]3C)cc1	CHRM4 antagonist 32.5
COc1ccc(NS(=O)(=O)c2ccc(N3CCCC3=O)cc2)cn1	CHRM5 antagonist 28
CC1=NN(c2ccccc2)C(=O)/C1=C\C=C1\N(C)c2ccccc2C1(C)C	none
CCCc1cc(=O)n2[nH]c(NC(=O)c3ccco3)nc2n1	CHRM4 PAM 14
COc1ccccc1N(C)S(=O)(=O)c1ccc(C(=O)N2CCCC(C(F)(F)F)C2)cc1 (stereo unspecified)	none
Cc1c[n+](CC(=O)c2ccccc2)c(C)cn1	none
CCOC(=O)C1CCN(C(=O)c2[nH]c(C(F)(F)F)nc2-c2ccccc2)CC1	none
Cc1c(C(=O)N2CCOCC2)c(S(=O)(=O)Nc2cccc(C#N)c2)c(C)n1C	none
OC[C@@H]1CN(Cc2ccc(-c3ccccc3)cc2)C[C@H](n2cnc3c(NCc4ccco4)ncnc32)O1	CHRM4 antagonist 29.0
CN(C)S(=O)(=O)c1cccc(NC(=O)c2ccccc2OCc2ccc(F)cc2)c1	none
COCCN1C(=O)CSCC1(C)C(=O)NC(C)C (stereo unspecified)	none
CCN1CCN(c2ccc(NC(=O)COc3ccc(Cl)cc3C)cc2)CC1	CHRM5 antagonist 42, CHRM4 antagonist 28
O=C(CSc1nnc(NC(=O)c2ccco2)s1)Nc1ccccc1F	CHRM4 PAM 24.5
CCn1c(COC(=O)CNC(=O)c2ccccc2)nc2cc(S(=O)(=O)N(C)C)ccc21	none
CCOC(=O)C1CCCN(C(=O)COc2ccccc2O)C1 (stereo unspecified)	M5 ag 49
O=C(NCCOc1ccccc1)c1cc(C(=O)NCCOc2ccccc2)cc([N+](=O)[O-])c1	CHRM5 antagonist 27.4
Cn1c(N)c(C(=O)COC(=O)Cc2ccc(Br)cc2)c(=O)n(C)c1=O	none
O=c1/c(=C\c2ccc(O)cc2)sc2nc(-c3ccccc3)c(-c3ccccc3)n12	none
Cc1cc2c(c(=O)n1CC1CCCO1)C(c1ccc3c(c1)OCO3)C(C#N)=C(N)O2 (stereo unspecified)	none
COc1ccc(C(=O)c2ccc(Cl)cc2)c(OC)c1OC	none
O=C(OCCN1C(=O)c2cccc3c(N4CCOCC4)ccc(c23)C1=O)c1ccccc1Cl	CHRM5 antagonist 45, CHRM4 antagonist 40
COc1ccc(CN(CCC(c2ccc(F)cc2)C2CCOC(C)(C)C2)C(=O)c2ccco2)cc1 (stereo unspecified)	CHRM5 antagonist 36.2, CHRM4 antagonist 30.0
C/C(=N\NC(=O)c1ccccc1O)C1CC1	none
